The values below come from ChEMBL document CHEMBL4033615, “Protoxenicins A and B, Cytotoxic Long-Chain Acylated Xenicanes from the Soft Coral Protodendron repens” (2017).

Format in all cases: functional
What all share (settings): for CC50: read-out: LC50 (the source's name)

The test system of one experiment is MDA-MB-231. The experiment is described as follows: Cytotoxic activity against human MDA-MB-231 cells. Put shortly: (§1)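 Human tumour lines (A-549 lung carcinoma, MDA-MB-231 breast adenocarcinoma, HT-29 colorectal carcinoma) exposed to test agent. Growth measured against untreated control cells. Survival estimated with the NCI algorithm, yielding three dose–response parameters: GI50 (50% growth inhibition), TGI (total growth inhibition) and LC50 (50% cell death).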

The next experiment has as its system A549. The experiment is described as follows: Cytotoxic activity against human A549 cells. Summed up: as §1
The test system of the next experiment is HT-29. The experiment is described as follows: Cytotoxic activity against human HT-29 cells. Put shortly: as §1

Where only a bound is given, the exact number is not on record here.

By GI50 is commonly meant the concentration that inhibits growth by half. Read a low GI50 as greater sensitivity of the cells. One may read the TGI as the concentration giving total growth inhibition.

In the case of `C=C1[C@@H]2[C@@H](OC(C)=O)OC=C([C@@H](OC(C)=O)[C@H](C=C(C)C)OC(=O)CCCCCCCCC)[C@H]2CC/C(C)=C/[C@@H](O)[C@H]1O`, in the experiment with MDA-MB-231, halving of growth (GI50) required 6.3 µM, the concentration for total growth inhibition (TGI) was determined as 9.7 µM and the CC50 was determined as 12.9 µM. In the experiment on A549, the GI50 amounted to 6.1 µM, the concentration for total growth inhibition (TGI) was found to be 10.1 µM and the CC50 worked out at 13.3 µM. Also, in the experiment with HT-29, growth was halved (GI50) at 1.7 µM, net growth stopped (TGI) at 5.2 µM and the CC50 was found to be 10.4 µM.

Regarding `C=C1[C@@H]2[C@@H](OC(C)=O)OC=C([C@@H](OC(C)=O)[C@@H](OC(=O)CCCCCCCCC)[C@H]3OC3(C)C)[C@H]2CC[C@](C)(O)[C@@H]2O[C@@H]2[C@H]1O`, in the experiment on MDA-MB-231, growth was halved (GI50) at 2.1 µM, the total growth inhibition concentration (TGI) was 2.8 µM and the CC50 was found to be 3.8 µM. For the same compound, in the experiment on A549, the 50% growth inhibitory concentration (GI50) stood at 1.1 µM, total growth inhibition (TGI) required 1.4 µM and the CC50 came to 1.8 µM. In the experiment on HT-29, the GI50 came out at 0.6 µM, net growth stopped (TGI) at 1.2 µM and the CC50 is 2.2 µM.

On to `COc1cccc2c1C(=O)c1c(O)c3c(c(O)c1C2=O)C[C@@](O)(C(=O)CO)C[C@@H]3O[C@H]1C[C@H](N)[C@H](O)[C@H](C)O1` [DOXORUBICIN], for which, in the experiment on MDA-MB-231, the concentration for 50% growth inhibition (GI50) was 0.2 µM, total growth inhibition (TGI) required 0.5 µM and the CC50 turned out to be 2.4 µM. For the same compound, in the experiment on A549, the concentration for 50% growth inhibition (GI50) was 0.2 µM, the concentration for total growth inhibition (TGI) was determined as 0.9 µM and the CC50 was above 17.2 µM. For the same compound, in the experiment on HT-29, the concentration for 50% growth inhibition (GI50) stood at 0.3 µM, the TGI came out at 0.9 µM and the CC50 is above 17.2 µM.
